These results are taken from ChEMBL document CHEMBL5226356, “Ring Size as an Independent Variable in Cyclooligomeric Depsipeptide Antiarrhythmic Activity” (ACS Med Chem Lett, 2021).

SMILES strings stand for the structures. The source made the active and inactive calls. The rule behind the calls is not given here.

The target of series [1] is Ryanodine receptor 2 (Mus musculus) (UniProt E9Q401). The series is described as follows: Inhibition of RyR2 in Casq2 gene knockout mouse cardiomyocytes assessed as reduction in calcium sparks frequency at 25 uM incubated for 10 mins. It counts as cell-based. Particulars: Cardiomyocyte. Summed up:
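Isolated ventricular cardiomyocytes permeabilized with saponin, which opens the sarcolemma but leaves the SR membrane intact. Cells incubated 10 min with 25 μM compound or DMSO vehicle. RyR2 activity read as spontaneous Ca2+ spark frequency and compared to vehicle; statistics by one-way ANOVA with Tukey's posthoc test.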

The nature of series [2]: Kinetic solubility of the compound in Hanks Bile Salt Solution at 25 uM incubated for 2 hrs by nephelometry. It counts as ADME.
Series [3] can be described thus: Kinetic solubility of the compound in phosphate buffer at pH 7.4 at 25 uM incubated for 2 hrs by nephelometry. The series is classed as physicochemical. The following applies: pH 7.4, 2 h.
Series [4] has as its target Ryanodine receptor 2 (Mus musculus) (UniProt E9Q401). As to the kind of experiment: Inhibition of RyR2 in Casq2 gene knockout mouse cardiomyocytes assessed as reduction in calcium sparks frequency at 25 uM incubated for 60 mins. It counts as cell-based. The following applies: Cardiomyocyte. Summed up:
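Isolated ventricular cardiomyocytes were permeabilized with saponin, which opens the sarcolemma but leaves the SR membrane intact. Cells were incubated with 25 μM compound or DMSO vehicle for 60 min (extended from the 10 min screen). RyR2 activity was read as the frequency of Ca2+ sparks relative to vehicle. Statistics were one-way ANOVA with Tukey's post hoc test.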

In another series the target is Ryanodine receptor 2 (Mus musculus, UniProt E9Q401). The series is described as follows: Inhibition of RyR2 in Casq2 gene knockout mouse cardiomyocytes assessed as reduction in calcium sparks frequency incubated for 30 mins. It counts as cell-based, Cardiomyocyte. A digest of the protocol: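 Saponin-permeabilized isolated ventricular cardiomyocytes (sarcolemma opened, SR membrane intact) incubated 30 min with compound across a concentration range for concentration-response curves. Read-out is frequency of spontaneous Ca2+ sparks, used as a measure of RyR2 activity. DMSO served as vehicle.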
Chain of Ryanodine receptor 2 (E9Q401 whole entry): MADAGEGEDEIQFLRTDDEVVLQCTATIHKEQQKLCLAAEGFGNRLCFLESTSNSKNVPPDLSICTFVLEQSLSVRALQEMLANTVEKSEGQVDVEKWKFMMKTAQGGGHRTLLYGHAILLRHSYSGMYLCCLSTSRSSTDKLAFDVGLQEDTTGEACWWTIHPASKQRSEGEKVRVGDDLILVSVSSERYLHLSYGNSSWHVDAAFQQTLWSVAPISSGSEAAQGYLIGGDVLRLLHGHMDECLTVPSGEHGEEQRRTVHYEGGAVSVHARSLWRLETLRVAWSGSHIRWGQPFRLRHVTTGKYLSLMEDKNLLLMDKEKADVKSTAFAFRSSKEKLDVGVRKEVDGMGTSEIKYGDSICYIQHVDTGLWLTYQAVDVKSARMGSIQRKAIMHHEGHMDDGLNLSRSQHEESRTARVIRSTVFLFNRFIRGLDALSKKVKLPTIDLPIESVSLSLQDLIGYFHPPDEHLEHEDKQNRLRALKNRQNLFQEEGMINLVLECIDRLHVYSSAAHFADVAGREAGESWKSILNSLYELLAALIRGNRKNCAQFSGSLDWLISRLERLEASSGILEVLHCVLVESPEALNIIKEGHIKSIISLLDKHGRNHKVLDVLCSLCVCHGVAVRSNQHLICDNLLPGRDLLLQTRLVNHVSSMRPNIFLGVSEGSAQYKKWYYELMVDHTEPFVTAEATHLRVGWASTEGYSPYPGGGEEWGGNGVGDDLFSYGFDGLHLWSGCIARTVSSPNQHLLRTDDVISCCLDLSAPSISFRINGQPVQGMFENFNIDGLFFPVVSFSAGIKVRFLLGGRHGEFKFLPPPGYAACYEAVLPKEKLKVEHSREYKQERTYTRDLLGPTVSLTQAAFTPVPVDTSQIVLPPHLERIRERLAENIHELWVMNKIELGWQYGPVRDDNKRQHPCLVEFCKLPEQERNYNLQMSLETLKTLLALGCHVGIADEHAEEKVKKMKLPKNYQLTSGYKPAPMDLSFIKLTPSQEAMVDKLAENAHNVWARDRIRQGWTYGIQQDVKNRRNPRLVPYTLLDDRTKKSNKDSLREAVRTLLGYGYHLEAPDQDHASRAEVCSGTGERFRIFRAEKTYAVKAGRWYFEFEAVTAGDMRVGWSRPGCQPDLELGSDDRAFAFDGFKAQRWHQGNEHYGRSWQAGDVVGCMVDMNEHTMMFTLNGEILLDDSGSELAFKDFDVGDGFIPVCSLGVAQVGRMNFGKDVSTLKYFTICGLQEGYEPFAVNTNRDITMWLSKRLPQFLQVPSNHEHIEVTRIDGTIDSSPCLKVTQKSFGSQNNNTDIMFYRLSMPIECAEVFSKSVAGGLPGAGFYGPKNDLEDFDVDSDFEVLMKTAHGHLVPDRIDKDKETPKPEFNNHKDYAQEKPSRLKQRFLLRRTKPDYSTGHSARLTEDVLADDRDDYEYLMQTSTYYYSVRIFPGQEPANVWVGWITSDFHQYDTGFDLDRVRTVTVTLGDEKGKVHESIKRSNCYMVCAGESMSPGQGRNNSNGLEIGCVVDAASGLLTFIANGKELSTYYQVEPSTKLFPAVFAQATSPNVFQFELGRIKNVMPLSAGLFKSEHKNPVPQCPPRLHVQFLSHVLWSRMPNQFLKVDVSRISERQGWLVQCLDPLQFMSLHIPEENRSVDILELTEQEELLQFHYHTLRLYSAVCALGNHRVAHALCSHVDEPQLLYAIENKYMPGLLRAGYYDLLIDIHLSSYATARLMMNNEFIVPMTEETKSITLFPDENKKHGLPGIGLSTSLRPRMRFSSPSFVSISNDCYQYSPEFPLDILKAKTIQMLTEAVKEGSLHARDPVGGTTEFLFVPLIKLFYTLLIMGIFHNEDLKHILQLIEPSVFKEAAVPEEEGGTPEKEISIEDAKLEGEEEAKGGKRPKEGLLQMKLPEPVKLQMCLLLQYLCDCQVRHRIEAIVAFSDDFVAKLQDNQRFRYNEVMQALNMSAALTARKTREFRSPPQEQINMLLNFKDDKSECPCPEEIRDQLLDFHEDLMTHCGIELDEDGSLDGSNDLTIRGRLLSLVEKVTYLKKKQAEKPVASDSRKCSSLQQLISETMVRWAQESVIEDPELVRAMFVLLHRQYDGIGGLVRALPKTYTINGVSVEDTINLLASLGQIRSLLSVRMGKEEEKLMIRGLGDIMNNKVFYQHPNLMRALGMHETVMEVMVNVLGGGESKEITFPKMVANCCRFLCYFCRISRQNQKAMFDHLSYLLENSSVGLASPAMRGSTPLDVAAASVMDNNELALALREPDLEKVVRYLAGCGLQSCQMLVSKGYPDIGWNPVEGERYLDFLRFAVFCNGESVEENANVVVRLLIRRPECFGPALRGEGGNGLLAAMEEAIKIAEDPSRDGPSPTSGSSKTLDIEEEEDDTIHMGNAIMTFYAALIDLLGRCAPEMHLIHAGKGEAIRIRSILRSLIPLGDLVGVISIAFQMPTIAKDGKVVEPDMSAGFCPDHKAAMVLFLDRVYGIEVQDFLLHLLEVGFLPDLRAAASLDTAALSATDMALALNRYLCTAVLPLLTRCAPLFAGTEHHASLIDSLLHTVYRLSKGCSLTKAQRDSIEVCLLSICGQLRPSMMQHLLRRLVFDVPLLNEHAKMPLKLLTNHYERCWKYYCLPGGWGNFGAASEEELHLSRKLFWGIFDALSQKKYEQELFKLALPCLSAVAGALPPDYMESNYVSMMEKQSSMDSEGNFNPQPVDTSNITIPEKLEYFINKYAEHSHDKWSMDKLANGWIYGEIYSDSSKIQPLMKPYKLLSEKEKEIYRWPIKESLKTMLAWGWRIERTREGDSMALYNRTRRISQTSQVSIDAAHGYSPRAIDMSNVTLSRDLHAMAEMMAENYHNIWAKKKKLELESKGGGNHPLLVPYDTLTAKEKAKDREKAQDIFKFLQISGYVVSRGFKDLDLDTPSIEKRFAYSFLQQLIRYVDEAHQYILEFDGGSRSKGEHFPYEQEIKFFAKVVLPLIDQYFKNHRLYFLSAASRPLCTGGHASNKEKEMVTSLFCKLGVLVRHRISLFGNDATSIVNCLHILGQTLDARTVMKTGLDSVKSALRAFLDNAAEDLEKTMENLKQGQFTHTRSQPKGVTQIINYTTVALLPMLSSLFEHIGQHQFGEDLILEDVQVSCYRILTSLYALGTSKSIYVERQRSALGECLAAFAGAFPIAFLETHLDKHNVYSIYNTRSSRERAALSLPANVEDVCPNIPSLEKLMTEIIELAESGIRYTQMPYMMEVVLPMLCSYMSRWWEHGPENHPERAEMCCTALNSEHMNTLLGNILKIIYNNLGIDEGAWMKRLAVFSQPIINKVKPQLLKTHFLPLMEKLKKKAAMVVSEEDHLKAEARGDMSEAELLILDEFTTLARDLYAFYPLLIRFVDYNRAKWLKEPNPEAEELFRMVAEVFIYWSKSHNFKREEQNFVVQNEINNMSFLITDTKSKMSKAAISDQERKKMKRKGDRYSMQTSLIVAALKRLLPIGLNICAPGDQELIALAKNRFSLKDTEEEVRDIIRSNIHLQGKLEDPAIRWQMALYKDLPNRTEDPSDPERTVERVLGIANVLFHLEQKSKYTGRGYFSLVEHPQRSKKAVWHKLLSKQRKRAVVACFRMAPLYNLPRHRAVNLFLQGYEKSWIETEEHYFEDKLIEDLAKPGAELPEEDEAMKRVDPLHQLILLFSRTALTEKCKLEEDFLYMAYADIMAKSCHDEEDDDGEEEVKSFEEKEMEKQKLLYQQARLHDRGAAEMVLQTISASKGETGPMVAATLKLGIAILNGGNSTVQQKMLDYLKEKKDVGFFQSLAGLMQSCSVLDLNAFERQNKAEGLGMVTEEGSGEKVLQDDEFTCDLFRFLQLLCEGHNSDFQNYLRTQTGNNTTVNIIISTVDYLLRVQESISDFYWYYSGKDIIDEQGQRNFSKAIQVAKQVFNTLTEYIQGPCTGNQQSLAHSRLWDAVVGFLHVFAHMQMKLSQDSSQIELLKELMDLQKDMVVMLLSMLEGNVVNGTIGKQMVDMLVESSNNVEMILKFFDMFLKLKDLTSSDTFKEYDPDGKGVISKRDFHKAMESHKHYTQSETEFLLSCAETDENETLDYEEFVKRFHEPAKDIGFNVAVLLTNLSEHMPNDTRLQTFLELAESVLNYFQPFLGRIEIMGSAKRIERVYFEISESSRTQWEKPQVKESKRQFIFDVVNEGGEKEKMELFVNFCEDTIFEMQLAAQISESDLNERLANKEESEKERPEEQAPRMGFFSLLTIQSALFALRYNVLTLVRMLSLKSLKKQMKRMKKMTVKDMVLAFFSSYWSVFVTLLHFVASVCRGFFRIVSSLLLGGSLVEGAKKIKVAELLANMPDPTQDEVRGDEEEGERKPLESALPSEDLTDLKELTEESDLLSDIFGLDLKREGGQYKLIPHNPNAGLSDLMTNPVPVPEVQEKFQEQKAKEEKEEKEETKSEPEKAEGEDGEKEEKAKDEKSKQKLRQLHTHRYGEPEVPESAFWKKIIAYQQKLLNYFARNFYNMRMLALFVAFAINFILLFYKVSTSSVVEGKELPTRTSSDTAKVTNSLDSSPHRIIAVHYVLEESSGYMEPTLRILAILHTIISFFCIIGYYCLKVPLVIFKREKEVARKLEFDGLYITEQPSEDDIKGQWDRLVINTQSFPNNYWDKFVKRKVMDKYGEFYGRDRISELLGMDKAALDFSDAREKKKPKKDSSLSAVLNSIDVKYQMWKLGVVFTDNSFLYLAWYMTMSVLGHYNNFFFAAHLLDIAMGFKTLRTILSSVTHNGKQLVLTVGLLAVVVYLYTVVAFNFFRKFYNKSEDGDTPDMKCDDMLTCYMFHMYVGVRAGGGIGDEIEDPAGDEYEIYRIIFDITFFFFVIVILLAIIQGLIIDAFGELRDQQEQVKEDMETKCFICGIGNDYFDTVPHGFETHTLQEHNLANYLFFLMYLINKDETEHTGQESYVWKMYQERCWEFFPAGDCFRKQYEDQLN

The IC50 is the concentration at which inhibition is half-maximal.

Chain of Ryanodine receptor 2 (Mus musculus) (E9Q401 whole entry): as above

On to `CCCCC[C@@H]1OC(=O)[C@@H](C)N(C)C(=O)[C@H](CCCCC)OC(=O)[C@@H](C)N(C)C(=O)[C@H](CCCCC)OC(=O)[C@@H](C)N(C)C(=O)[C@H](CCCCC)OC(=O)[C@@H](C)N(C)C(=O)[C@H](CCCCC)OC(=O)[C@@H](C)N(C)C(=O)[C@H](CCCCC)OC(=O)[C@@H](C)N(C)C1=O`, for which the inhibition result in series [1] is “inactive”. In addition, the Kinetic_solubility result in series [2] and in series [3] was “Soluble” each time.

Turning to `CCCCC[C@H](OC(=O)[C@@H](C)N(C)C(=O)[C@H](CCCCC)OC(=O)[C@@H](C)N(C)C(=O)OC(C)(C)C)C(=O)OCc1ccccc1`, in series [4], the inhibition entry is “inactive”.

On to `CCCCC[C@@H]1OC(=O)[C@@H](C)N(C)C(=O)[C@H](CCCCC)OC(=O)[C@@H](C)N(C)C1=O`, for which the inhibition entry in series [1] and in series [4] was “inactive” in each case. Besides, the Kinetic_solubility result in series [2] and in series [3] was “Soluble” each time.

Regarding `CCCCC[C@H]1OC(=O)[C@H](C)N(C)C1=O`, in series [1], the inhibition result is “inactive”. Also, the Kinetic_solubility result in series [2] and in series [3] was “Soluble” throughout.

With `CCCCC[C@@H]1OC(=O)[C@@H](C)N(C)C(=O)[C@H](CCCCC)OC(=O)[C@@H](C)N(C)C(=O)[C@H](CCCCC)OC(=O)[C@@H](C)N(C)C1=O`, the inhibition result in series [1] is “Active”. On Ryanodine receptor 2, the concentration for half-maximal inhibition (IC50) amounted to 3880 nM. In addition, the Kinetic_solubility result in series [2] and in series [3] was “Soluble” throughout.

With `CCCCC[C@@H]1OC(=O)[C@@H](C)N(C)C(=O)[C@H](CCCCC)OC(=O)[C@@H](C)N(C)C(=O)[C@H](CCCCC)OC(=O)[C@@H](C)N(C)C(=O)[C@H](CCCCC)OC(=O)[C@@H](C)N(C)C(=O)[C@H](CCCCC)OC(=O)[C@@H](C)N(C)C1=O`, the inhibition result in series [1] and in series [4] was “inactive” each time. The Kinetic_solubility result in series [2] and in series [3] was “Soluble” in each case.

Regarding `CCCCC[C@@H]1OC(=O)[C@@H](C)N(C)C(=O)[C@H](CCCCC)OC(=O)[C@@H](C)N(C)C(=O)[C@H](CCCCC)OC(=O)[C@@H](C)N(C)C(=O)[C@H](CCCCC)OC(=O)[C@@H](C)N(C)C1=O`, the inhibition entry in series [1] was “Active”. Further, on Ryanodine receptor 2, the IC50 was determined as 1890 nM. Further, the Kinetic_solubility result in series [2] and in series [3] was “Soluble” throughout.
